From paper PMC5186364 (Journal of molecular biology, 2016)
Where two headings read alike, the source gives them in different places.

Key:
A3G-mycHis (APOBEC3G) = A3G-mycHis (APOBEC3G) (Homo sapiens, UniProt Q9HC16); test: Fluorescence-based ssDNA cytosine deaminase assay with purified A3G-mycHis; format: biochemical; conditions: for reproducibility of A3G inhibitory activity (in words): introductory summary of own findings, assay format not stated
How it was run: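 Human A3G-mycHis purified by C-terminal His tag from HEK293T cells and diluted in pH 7.4 Tris buffer with Triton and protease inhibitors. Enzyme incubated with 10 pmol 6-FAM/TAMRA ssDNA containing one CCC site. Then UDG treatment for 2 hrs at 37 °C, NaOH cleavage for 30 min, and neutralisation. Fluorescence read at ex 490/em 520 nm. Peptides from 10 mM DMSO stocks; n = 3, mean ± SEM; IC50 from curve fit.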

A3G (APOBEC3G) [1] = conditions: biochemical assays, prior studies, ref [14]–[18], cited from earlier work
A3G (APOBEC3G) [2] = test: PCR and restriction-based ssDNA deamination assay; format: biochemical, human; conditions: 10 nM A3G, 1 nM ssDNA, 37 °C, 30 min, pH 7.0, gel representative of >3 independent experiments

A3G-mycHis (APOBEC3G), sequence (Q9HC16 whole entry): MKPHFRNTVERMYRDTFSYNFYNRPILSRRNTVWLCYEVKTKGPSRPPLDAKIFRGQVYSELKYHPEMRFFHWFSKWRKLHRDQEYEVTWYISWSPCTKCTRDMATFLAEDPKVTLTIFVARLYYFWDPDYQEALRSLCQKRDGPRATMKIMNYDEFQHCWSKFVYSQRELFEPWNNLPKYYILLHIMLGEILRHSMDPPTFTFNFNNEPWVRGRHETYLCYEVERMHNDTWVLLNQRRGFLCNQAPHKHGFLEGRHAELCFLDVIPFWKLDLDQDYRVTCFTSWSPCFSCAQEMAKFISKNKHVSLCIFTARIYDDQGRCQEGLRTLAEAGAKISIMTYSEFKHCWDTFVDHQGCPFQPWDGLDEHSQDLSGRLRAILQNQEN

Substance | specificity of A3G inhibition (in words) (A3G-mycHis (APOBEC3G); conclusion from scrambled and reverse peptide comparison) | reproducibility of A3G inhibitory activity (in words) (A3G-mycHis (APOBEC3G)) | published A3G inhibitory activity (in words) (A3G (APOBEC3G) [1]; listed as Vif 105–119) | published A3G inhibitory activity (in words) (A3G (APOBEC3G) [1]; listed as Vif peptide 105–119) | A3G inhibitory effect (in words) (A3G (APOBEC3G) [2]) | published A3G inhibitory activity (in words) (A3G (APOBEC3G) [1]) | published A3G inhibitory activity (in words) (A3G (APOBEC3G) [1]; listed as Vif peptide 25–39)
H-QLIHLYYFDCFSESA-OH [compound 6044] | non-specific | reproducible A3G inhibitory activity | low micromolar inhibitory activities | sub-micromolar inhibitory activities | – | – | –
H-VKHHMYISGKAKGWF-OH [Vif25–39] | – | did not find significant A3G inhibitory activity | – | – | no inhibitory effect | low micromolar inhibitory activities | sub-micromolar inhibitory activities
